Screening results: PubChem, The Scripps Research Institute Molecular Screening Center
Rows were chosen to be rich in hits. Some 1.7% of all compounds tested hit in one or more screens of this group.
M5 PAM = potentiates acetylcholine response at human M5 receptor. CHO-K1 hM5, Fluo-8 calcium, ACh EC20 PAM; 0% = ACh EC20, 100% = ACh EC100. activation, % at 3 µM. AID 624038. actives 0.3% (n = 360,000);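 active = activation above the run cutoff, the mean activation of all test compounds plus 3 SD, cut at about 18% in these data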
Target sequence (P08912 whole entry, looked up): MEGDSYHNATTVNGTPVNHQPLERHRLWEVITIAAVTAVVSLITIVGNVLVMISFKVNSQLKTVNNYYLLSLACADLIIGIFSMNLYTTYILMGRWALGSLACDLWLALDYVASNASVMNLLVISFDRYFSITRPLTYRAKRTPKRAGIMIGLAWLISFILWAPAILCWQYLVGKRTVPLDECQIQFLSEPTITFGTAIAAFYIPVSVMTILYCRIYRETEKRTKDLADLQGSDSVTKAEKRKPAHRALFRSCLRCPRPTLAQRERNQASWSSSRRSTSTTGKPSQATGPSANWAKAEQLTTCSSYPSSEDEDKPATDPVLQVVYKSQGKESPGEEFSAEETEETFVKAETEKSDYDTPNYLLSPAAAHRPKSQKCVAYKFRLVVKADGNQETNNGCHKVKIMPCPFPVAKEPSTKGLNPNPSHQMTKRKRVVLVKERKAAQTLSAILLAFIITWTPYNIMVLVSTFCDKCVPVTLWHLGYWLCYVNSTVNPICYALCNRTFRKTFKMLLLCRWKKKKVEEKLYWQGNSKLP
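Assay system: CHO-K1 hM5 cells / Incubation: Fluo-8 loading 80 min at 37 °C plus 30 min room temperature / Technique: Fluo-8 calcium dye fluorescence, kinetic read / Repeats: single replicate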
CHO-K1 Ca ag = counter-screen for M1 agonists: effect in parental CHO-K1 cells; Fluo-8 calcium fluorescence; scaled to maximal ATP response, vehicle zero; activation, % at 3 µM; actives 0.48% (n = 360,000); AID 602248; in the data active = activation above about 15%;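 also: untransfected CHO-K1 host cells lacking M1 receptor as counterscreen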
M1 PAM parental = M1 PAM counterscreen hit in parental CHO-K1 cells; AID 602247; activation, % at 3 µM; ATP EC20, Fluo-8 calcium fluorescence; 0% at ATP EC20, 100% at ATP max; actives 0.02% (n = 360,000);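 active = activation above the run cutoff, the mean activation of all test compounds plus 3 SD, cut at about 40% in these data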;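 also: peak over basal fluorescence ratio in a 140 s read after ATP addition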
CHO-K1 Ca antag = M1 antagonist counterscreen hit in parental CHO-K1 cells; ATP-induced calcium, Fluo-8 fluorescence; inhibition, % at 3 µM; actives 0.6% (n = 360,000); AID 602250;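 active = inhibition above a per-plate cutoff, the plate's mean sample inhibition plus 3 SD, cut at about 24% in these data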
CHRM5 antagonist = antagonists of human muscarinic M5 receptor (CHRM5); P08912; CHO-hM5 cells, Fluo-8 calcium fluorescence, ACh EC80; inhibition, % at 3 µM; actives 0.59% (n = 360,000); AID 624040;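 active = inhibition above a per-plate cutoff, the mean of that plate's test compounds plus 3 SD, cut at about 27% in these data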
M5 ag = agonists of human muscarinic M5 receptor (CHRM5). P08912. CHO-K1 hM5 cells, Fluo-8 calcium fluorescence; 0% DMSO wells, 100% maximal acetylcholine response. activation, % at 3 µM. actives 0.19% (n = 360,000);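 active = activation above the run's mean over test compounds plus 3 SD, cut at about 23% in these data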;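 also: signal is peak over basal fluorescence ratio across the kinetic read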
Each line names hits and unclear results; the compound was inactive in the other large screens.

CCOC(=O)c1ccc(N=C2SC(C(=O)NCCc3ccccc3)CC(=O)N2C)cc1 (stereo unspecified)	none
O=C(COC(=O)c1cccc(S(=O)(=O)N2CCN(c3ccc(F)cc3)CC2)c1)NCC1CCCO1 (stereo unspecified)	none
Cn1cccc1/C=C1\SC(=S)N(NC(=O)c2ccccc2Cl)C1=O	none
Cc1ccc(C(=O)NC(=S)NNC(=O)c2ccccc2)cc1	CHO-K1 Ca ag 20, CHO-K1 Ca antag 35, M5 ag 40
Cc1ccc(C(=O)Nc2ccc(S(=O)(=O)N3CCN(C)CC3)cc2)cc1	none
Cc1nnsc1SCCNC(=O)Nc1ccc(Cl)cc1	CHRM5 antagonist 32
COc1ccc(-c2noc(CCC(=O)N3CCN(c4ccc(Cl)cc4)CC3)n2)cc1	none
O=C(NCc1ccco1)c1nn(-c2ccccc2)c(=O)c2ccccc12	none
O=C(Nc1ccncc1)c1cc2ccccc2cc1O	CHO-K1 Ca ag 16
COCCNC(=O)C(c1ccc(F)cc1)N(C(=O)CCC(=O)Nc1ccccn1)c1ccc(C)cc1 (stereo unspecified)	CHRM5 antagonist 29
CCOC(=O)c1csc(N)n1	none
N#CC(c1ccc(Cl)cc1)c1ccc2c(C(F)(F)F)cc(C(F)(F)F)nc2n1 (stereo unspecified)	CHO-K1 Ca antag 23.7
O=C1CC(O)(C(F)F)Oc2ccc3ccccc3c21 (stereo unspecified)	none
COc1ccc(NC(=O)C2(N(CC(C)C)C(=O)Cn3nnnc3N)CCCCC2)cc1	CHO-K1 Ca antag 25
COc1cccc(C(=O)NCC(=O)N/N=C/c2cccs2)c1	none
COC(=O)C1C2CCC(C2)C1C(=O)OCC(=O)c1ccc(C)cc1 (stereo unspecified)	CHO-K1 Ca antag 27
COc1cccc(C(=O)/C=C2\Sc3ccccc3N2C)c1	CHO-K1 Ca antag 24
COC(=O)c1ccc(CN2C(=O)NC(Cc3c[nH]c4ccccc34)C2=O)cc1 (stereo unspecified)	CHO-K1 Ca ag 15
COc1cccc(OC)c1C(=O)Nn1c(-c2cccc(C)c2)nc2ccccc2c1=O	CHO-K1 Ca antag 24
COc1ccc(C(=O)NNC(=S)NC(=O)c2cccs2)cc1	none
C[C@@]12C(=O)Nc3ccc(F)cc3C(=O)N1[C@H]1c3ccccc3OC[C@@H]1[C@@H]2c1ccccc1	CHRM5 antagonist 57
C=CCn1c(SCC(=O)NCc2ccccc2)nnc1C1CCCCC1	M5 PAM 25
Cn1c(SCC(=O)Nc2ccc3nc(SCC(=O)NC4CC4)sc3c2)nnc1-c1ccccc1	none
O=C1NC(Cc2c[nH]c3ccccc23)C(=O)N1Cc1ccccc1 (stereo unspecified)	none
O=C(COc1ccc2ccccc2c1)N1CCN(C(=O)c2ccc([N+](=O)[O-])cc2)CC1	none
CCOc1ccccc1NC(=O)CCCc1ccc(OC)c(C)c1	none
CC1CCN(CC(=O)Nc2ccc3c(c2)OCO3)CC1	CHO-K1 Ca ag 17
CCCCNC(=O)N(C)c1nncnc1C(=O)NC	M5 PAM 26
c1ccc(SC23CCCCN(CCC2)C32OCCO2)cc1 (stereo unspecified)	none
NS(=O)(=O)c1ccc(CCNC(=O)C(=O)Nc2cc3c4c(c2)CC(=O)N4CCC3)cc1	none
CCCSc1nnc(NC(=O)Nc2ccc(C)cc2)s1	none
CCc1nc(NCCN)c(C#N)c2c1CSC(C)(C)C2	none
CCN(CC)c1ccc(/C=C/c2ccc3ccc(OC)cc3[n+]2CC)cc1	CHO-K1 Ca antag 57, CHRM5 antagonist 49
CC1(C)CC(NS(=O)(=O)c2ccc3ccccc3c2)CC(C)(C)N1	M5 PAM 18
Cc1ccc(SCCNS(C)(=O)=O)cc1	M5 PAM 22
CCN1CCN(S(=O)(=O)c2ccc(S(=O)(=O)N(CC)Cc3ccccc3)cc2)CC1	CHO-K1 Ca ag 22
O=C(Cn1ncc2c3ccccc3n(Cc3ccccc3F)c2c1=O)NCCN1CCOCC1	none
Nc1ccc(/C=C/C(=O)c2cccs2)cc1	CHO-K1 Ca ag 22, M5 ag 33
CCCc1nnc(SCc2ccc(C(=O)OC)o2)n1N	none
COC(=O)[C@@]1(Cc2ccc(OC)cc2)[C@@H]2C(=CC(=O)[C@H]2CC(=O)C(=O)N2CCCC2)CN1C(=O)c1ccccc1	M5 PAM 19
O=C1CCCN2N=C(SCC(=O)Nc3ccc(Cl)cc3)SC2=N1	none
CC(C)N(Cc1ccccc1)C(=O)CN1C(=O)COc2ccc(S(=O)(=O)N3CCCCCC3)cc21	CHO-K1 Ca ag 16.1
CC(=O)N1C[C@H]2CON(C)[C@H]2C[C@H]1c1ccc(-c2cccnc2)cc1	none
COc1ccc(CN(CC2CCCO2)C(=O)c2cc3ccccc3oc2=O)cc1 (stereo unspecified)	none
O=C(COc1ncnc2ccccc12)N1CCN(S(=O)(=O)c2ccc(Cl)cc2)CC1	CHO-K1 Ca antag 63
CCC(=O)Oc1ccc(NC(=O)c2ccco2)cc1	none
COc1cccc(CN2CC(C(=O)NCCOc3ccccc3)CCC2=O)c1 (stereo unspecified)	CHRM5 antagonist 29
Nc1c(C(=O)CSc2nccn2-c2ccc(Cl)cc2)c(=O)[nH]c(=O)n1C1CC1	M5 PAM 18
CCN(CC)c1ccc(NC(=O)CN2CCN(S(=O)(=O)c3cc(Cl)ccc3OC)CC2)cc1	none
Cc1ccc(-n2c(SCC(N)=O)nnc2-c2ccccn2)cc1C	none
CC(C)(C#CC(O)(c1ccccc1)c1ccccc1)N1CCCCC1	CHRM5 antagonist 42
CC(=O)c1ccc(-c2nnc(CCC(=O)N(C)Cc3c(C)nc4ccccn34)o2)s1	none
CC(=O)c1ccc(-c2nnc(CCC(=O)N(C)Cc3cccc4cnccc34)o2)s1	none
COc1ccc(OC)c(C(=O)Cn2c3[n+](c4ccc(C(F)(F)F)cc42)CCCCC3)c1	none
O=C(ONc1ccc(N=NC(=O)c2ccccc2O)cc1)c1ccccc1	CHO-K1 Ca antag 28
O=C(NC(NC(=S)Nc1cccc(Cl)c1)C(Cl)(Cl)Cl)OCc1ccccc1 (stereo unspecified)	CHRM5 antagonist 26.9
COc1ccc(-c2cccc(NS(=O)(=O)c3cccc([N+](=O)[O-])c3)c2)nn1	none
Cc1cccc(/C=c2\s/c(=C\C(=O)C(C)(C)C)[nH]c2=O)c1	none
Oc1ccc(Cl)cc1C1=NNC(c2ccc(Cl)cc2)C1 (stereo unspecified)	none
O=C(C=Cc1ccccc1)c1cccs1	none
COc1ccccc1NC(=O)Nc1nc(C(N)C(C)C)cs1 (stereo unspecified)	none
COC(=O)c1c(Sc2ccccc2)c2ccccc2n1C	M5 ag 58
CN1/C(=C\C(=O)c2cccnc2)Sc2ccccc21	none
